Experimental data as given in ChEMBL document CHEMBL2346664, “Synthesis, characterization and in vitro anticancer evaluation of novel 1,2,4-triazolin-3-one derivatives” (2013).

Assays:
Format in all cases: functional
MDA-MB-468 [1] = test: Growth inhibition of human MDA-MB-468 cells assessed as cell growth at 10 '-6 M after 48 hrs by sulforhodamine B assay; conditions: MDA-MB-468, 48 h, read-out: Activity
786-0 = test: Growth inhibition of human 786-0 cells assessed as cell growth at 10 '-6 M after 48 hrs by sulforhodamine B assay; conditions: 786-0, 48 h, read-out: Activity
Procedure, shortened: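 Percent growth at each of the five concentrations of the 48 h continuous-exposure NCI SRB screen. Drug stocks were in DMSO at 400× the top final concentration and diluted in medium with gentamicin. Growth was calculated as [(Ti-Tz)/(C-Tz)]×100 when Ti ≥ Tz, or [(Ti-Tz)/Tz]×100 when Ti < Tz. Tz plates were fixed at drug addition; untreated wells served as control. Absorbance was read at 515 nm.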

UACC-62 [2] = test: Growth inhibition of human UACC62 cells assessed as growth inhibition at 10 uM after 48 hrs by sulforhodamine B assay; conditions: UACC-62, 48 h, read-out: GI
SF-539 [3] = test: Growth inhibition of human SF539 cells assessed as growth inhibition at 10 uM after 48 hrs by sulforhodamine B assay; conditions: SF-539, 48 h, read-out: GI
HCT-116 [4] = test: Growth inhibition of human HCT116 cells assessed as growth inhibition at 10 uM after 48 hrs by sulforhodamine B assay; conditions: HCT-116, 48 h, read-out: GI
K562 = test: Growth inhibition of human K562 cells assessed as cell growth at 10 '-6 M after 48 hrs by sulforhodamine B assay; conditions: K562, 48 h, read-out: Activity
[5] = Growth inhibition of human NCI-ADR-RES cells assessed as cell growth at 10 '-4 M after 48 hrs by sulforhodamine B assay; conditions: read-out: Activity
UACC-62 [6] = test: Growth inhibition of human UACC62 cells assessed as cell growth at 10 '-4 M after 48 hrs by sulforhodamine B assay; conditions: UACC-62, 48 h, read-out: Activity
KM12 = test: Growth inhibition of human KM12 cells assessed as cell growth at 10 '-4 M after 48 hrs by sulforhodamine B assay; conditions: KM12, 48 h, read-out: Activity
SR = test: Growth inhibition of human SR cells assessed as cell growth at 10 '-8 M after 48 hrs by sulforhodamine B assay; conditions: read-out: Activity
MDA-MB-468 [7] = test: Growth inhibition of human MDA-MB-468 cells after 48 hrs by sulforhodamine B assay; conditions: MDA-MB-468, 48 h
Procedure, shortened: (§1)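 NCI 60-cell-line five-dose screen. Cells were plated at 5,000–40,000/well by doubling time and grown 24 h at 37 °C, 5% CO2. Time-zero plates were TCA-fixed. Drug from DMSO stock was tested at 0.01, 0.1, 1, 10 and 100 µM final for 48 h continuous exposure. Read-out was SRB at 515 nm. GI50 is the concentration giving 50% reduction in net protein increase versus untreated control.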

MDA-MB-231 [8] = test: Growth inhibition of human MDA-MB-231 cells after 48 hrs by sulforhodamine B assay; conditions: MDA-MB-231, 48 h; procedure, shortened: as §1
SN12C = test: Growth inhibition of human SN12C cells after 48 hrs by sulforhodamine B assay
COLO 205 [9] = test: Growth inhibition of human COLO205 cells assessed as cell growth at 10 '-4 M after 48 hrs by sulforhodamine B assay; conditions: COLO 205, 48 h, read-out: Activity
Procedure, shortened: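 In the same five-dose SRB screen (48 h, 37 °C, 5% CO2), percentage growth was computed at each concentration from time-zero (Tz), control (C) and treated (Ti) absorbances. The formula was [(Ti−Tz)/(C−Tz)]×100 when Ti ≥ Tz, or [(Ti−Tz)/Tz]×100 when Ti < Tz.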

HL-60(TB) = test: Growth inhibition of human HL-60(TB) cells assessed as cell growth at 10 '-4 M after 48 hrs by sulforhodamine B assay; conditions: HL-60, 48 h, read-out: Activity
Procedure, shortened: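 Five-dose NCI protocol with final concentrations of 0.01–100 µM and drug diluted from a DMSO stock (400× the top concentration) in medium with gentamicin. Cells were pre-incubated 24 h, then exposed 48 h at 37 °C. Suspension cells were fixed with 16% final TCA, SRB-stained and read at 515 nm. Percentage growth at each level was [(Ti−Tz)/(C−Tz)]×100, or [(Ti−Tz)/Tz]×100 when Ti < Tz.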

MCF7 = test: Growth inhibition of human MCF7 cells assessed as cell growth at 10 '-5 M after 48 hrs by sulforhodamine B assay; conditions: MCF7, 48 h, read-out: Activity
OVCAR-5 [10] = test: Growth inhibition of human OVCAR5 cells after 48 hrs by sulforhodamine B assay; conditions: OVCAR-5, 48 h
SF-539 [11] = test: Growth inhibition of human SF539 cells after 48 hrs by sulforhodamine B assay; conditions: SF-539, 48 h
RPMI-8226 = test: Growth inhibition of human RPMI8226 cells after 48 hrs by sulforhodamine B assay; conditions: RPMI-8226, 48 h
MDA-MB-468 [12] = test: Growth inhibition of human MDA-MB-468 cells assessed as growth inhibition at 10 uM after 48 hrs by sulforhodamine B assay; conditions: MDA-MB-468, 48 h, read-out: GI
MDA-MB-231 [13] = test: Growth inhibition of human MDA-MB-231 cells assessed as growth inhibition at 10 uM after 48 hrs by sulforhodamine B assay; conditions: MDA-MB-231, 48 h, read-out: GI
HCT-116 [14] = test: Growth inhibition of human HCT116 cells assessed as cell growth at 10 '-7 M after 48 hrs by sulforhodamine B assay; conditions: HCT-116, 48 h, read-out: Activity
OVCAR-5 [15] = test: Growth inhibition of human OVCAR5 cells assessed as cell growth at 10 '-8 M after 48 hrs by sulforhodamine B assay; conditions: OVCAR-5, 48 h, read-out: Activity
OVCAR-3 = test: Growth inhibition of human OVCAR3 cells assessed as cell growth at 10 '-8 M after 48 hrs by sulforhodamine B assay; conditions: OVCAR-3, 48 h, read-out: Activity
LOX IMVI = test: Growth inhibition of human LOXIMVI cells assessed as cell growth at 10 '-8 M after 48 hrs by sulforhodamine B assay; conditions: read-out: Activity
HT-29 = test: Growth inhibition of human HT-29 cells assessed as cell growth at 10 '-8 M after 48 hrs by sulforhodamine B assay; conditions: HT-29, 48 h, read-out: Activity
COLO 205 [16] = test: Growth inhibition of human COLO205 cells assessed as cell growth at 10 '-8 M after 48 hrs by sulforhodamine B assay; conditions: COLO 205, 48 h, read-out: Activity
[17] = read-out: LD50 (the source's name)

Cc1cc(=O)oc2cc(OCCn3c(C)nn(-c4ccc(Cl)cc4)c3=O)ccc12
growth at 1 µM (MDA-MB-468 [1]): 77% | growth at 1 µM (786-0): 97% | inhibition of growth at 10 µM (UACC-62 [2]): 56.7% | inhibition of growth at 10 µM (SF-539 [3]): 70.5% | inhibition of growth at 10 µM (HCT-116 [4]): 84.9% | growth at 1 µM (K562): 53% | growth at 100 µM [5]: 2% | growth at 100 µM (UACC-62 [6]): 30% | growth at 100 µM (KM12): 12% | growth at 0.01 µM (SR): 101% | GI50 (MDA-MB-468 [7]): 2.69 µM | TGI (MDA-MB-468 [7]): 5.76 µM | CC50 (MDA-MB-468 [7]; [17]): > 1 µM | GI50 (MDA-MB-231 [8]): 4.53 µM | TGI (MDA-MB-231 [8]): > 1 µM | CC50 (MDA-MB-231 [8]; [17]): > 1 µM | GI50 (SN12C): 5.54 µM | TGI (SN12C): > 1 µM | CC50 (SN12C; [17]): > 1 µM | growth at 100 µM (COLO 205 [9]): -38% | growth at 100 µM (HL-60(TB)): 1% | growth at 10 µM (MCF7): 14% | GI50 (OVCAR-5 [10]): 2.19 µM | TGI (OVCAR-5 [10]): > 1 µM | CC50 (OVCAR-5 [10]; [17]): > 1 µM | GI50 (SF-539 [11]): 4.06 µM | TGI (SF-539 [11]): 4.74 µM | CC50 (SF-539 [11]; [17]): > 1 µM | GI50 (RPMI-8226): 1.1 µM | TGI (RPMI-8226): > 1 µM | CC50 (RPMI-8226; [17]): > 1 µM | inhibition of growth at 10 µM (MDA-MB-468 [12]): 83.9% | inhibition of growth at 10 µM (MDA-MB-231 [13]): 52.5% | growth at 0.1 µM (HCT-116 [14]): 98% | growth at 0.01 µM (OVCAR-5 [15]): 105% | growth at 0.01 µM (OVCAR-3): 111% | growth at 0.01 µM (LOX IMVI): 96% | growth at 0.01 µM (HT-29): 104% | growth at 0.01 µM (COLO 205 [16]): 102%
